What was measured:
[1] = tested on: Trypanosoma cruzi; assay: Antiparasitic activity against epimastigote stage of Trypanosoma cruzi infected in Vero cells assessed as parasite growth inhibition […] by hemocytometery; format: functional, organism-based
Method in brief: (§1)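 Exponential-phase T. cruzi Sylvio X10 epimastigotes (LIT medium with hiFCS) or L. (L.) infantum MHOM/BR/74/PP75 promastigotes (RPMI 1640, hemin, HEPES, 10% hiFCS) were exposed to threefold serial dilutions (0.3–300 µg/mL) for 72 h at 28 °C. Viable parasites were counted by hemocytometer with 0.25% eosin yellow. IC50 came from sigmoidal regression, given as mean ± SD.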

[2] = Selectivity index, ratio of CC50 for African green monkey Vero cells to IC50 for epimastigote stage of Trypanosoma cruzi; format: functional
Method in brief: (§2)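 Selectivity index was calculated as CC50 in Vero (T. cruzi) or THP-1 (L. infantum) cells divided by parasite IC50. Both values came from 72 h mammalian-cell MTT assays and the parasite assays; SI ≥ 3 was defined as parasite-selective.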

[3] = tested on: Leishmania infantum; assay: Antiparasitic activity against promastigote stage of Leishmania infantum infected in THP1 cells assessed as parasite growth inhibition […] by hemocytometery; format: functional, organism-based; conditions: THP-1; method in brief: as §1
[4] = tested on: Leishmania infantum; assay: Antiparasitic activity against amastigote stage of Leishmania infantum infected in THP1 cells assessed as parasite growth inhibition after 24 hrs by hemocytometery; format: functional, organism-based, THP-1
Method in brief: (§3)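 Host cells were Vero for T. cruzi (infected with tissue-derived trypomastigotes) and THP-1 (PMA-transformed, 10 ng/mL) for L. (L.) infantum (infected with late-phase promastigotes), at 1:10 cell:parasite for 24 h. Serial dilutions were given as two doses, the second on day 3 with a medium change. Read-out was % infected cells on methanol-fixed, Giemsa-stained slides (300 cells). IC50 came from sigmoidal regression; experiments in duplicate, concentrations in triplicate.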

[5] = Selectivity index, ratio of CC50 for human THP1 cells to IC50 for promastigote stage of Leishmania infantum; format: functional, THP-1; method in brief: as §2
[6] = tested on: Trypanosoma cruzi; assay: Antiparasitic activity against amastigote stage of Trypanosoma cruzi infected in Vero cells assessed as parasite growth inhibition after 24 hrs by hemocytometery; format: functional, organism-based; method in brief: as §3
[7] = Cytotoxicity against human THP1 cells; format: cell-based; conditions: THP-1 cells
Method in brief: (§4)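 Vero monolayers or THP-1 cells (made adherent with 10 ng/mL PMA), in RPMI 1640 with 10% hiFCS, were exposed to compound (0.3–300 µg/mL) for 72 h at 37 °C, 5% CO2. Viability was measured by MTT, with formazan dissolved in DMSO and read at 580 nm. % cytotoxicity was calculated against untreated cells; CC50 came from sigmoidal regression, given as mean ± SD.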

[8] = Cytotoxicity against African green monkey Vero cells; format: cell-based; conditions: chlorocebus sabaeus; method in brief: as §4
[9] = Selectivity index, ratio of CC50 for human THP1 cells to IC50 for amastigote stage of Leishmania infantum; format: functional, THP-1; method in brief: as §2
[10] = tested on: Leishmania infantum; assay: Antiparasitic activity against promastigote stage of Leishmania infantum assessed as parasite growth inhibition after 72 hrs by hemocytometery
[11] = Selectivity index, ratio of CC50 for African green monkey Vero cells to IC50 for amastigote stage of Trypanosoma cruzi; format: functional; method in brief: as §2
[12] = Leishmania infantum, THP-1, 24 h, read-out: IC50
[13] = Trypanosoma cruzi, Vero, 24 h, read-out: IC50

SMILES | IC50 [1] [µM] | Selectivity Index [2] | IC50 [3] [µM] | IC50 [4, 12] [µM] | Selectivity Index [5] | IC50 [6, 13] [µM] | CC50 [7] [µM] | CC50 [8] [µM] | Selectivity Index [9] | IC50 [10] [µM] | Selectivity Index [11] | IC50 ([4]; thp-1) | IC50 ([6]; vero)
O[C@@H]1Cc2cc(OC(F)(F)F)ccc2N[C@H](c2ccco2)C1 (relative stereo) | 606 | 0.3 | 45.9 | > 106 | 2.9 | > 106 | 134 | 166 |  |  |  |  | 
FC(F)(F)Oc1ccc2c(c1)C[C@@H]1C[C@@H](c3ccco3)N2O1 (racemic) | 166 | 0.6 |  | 172 | 19.9 | 319 | 319 | 93.4 | 1.9 | 16 | 0.3 |  | 
Cc1ccc([C@@H]2C[C@H](O)Cc3cc(OC(F)(F)F)ccc3N2)s1 (relative stereo) | 65.7 | 0.4 | 11.3 |  | 8.6 |  | 98 | 23.9 |  |  |  | ND(toxic) | ND(toxic)
C[C@@H]1[C@H](O)[C@@H](C)/C=C/C=C/C=C/C=C/C=C/C=C/C=C/[C@H](O[C@@H]2O[C@H](C)[C@@H](O)[C@H](N)[C@@H]2O)C[C@@H]2O[C@](O)(C[C@@H](O)C[C@@H](O)[C@H](O)CC[C@@H](O)C[C@@H](O)CC(=O)O[C@H]1C)C[C@H](O)[C@H]2C(=O)O [AMPHOTERICIN B] |  |  |  | 0.01 | 927.5 |  | 29.7 |  | 456.6 | 0.03 |  |  | 
Cc1ccsc1[C@@H]1C[C@H]2Cc3cc(F)ccc3N1O2 (racemic) | 102 | 5.9 |  | 204 | 2.9 | 330 | 221 | 601 | 1.1 | 75.9 | 1.8 |  | 
c1csc([C@@H]2C[C@H]3Cc4ccccc4N2O3)c1 (relative stereo) | 198 | 11.6 |  | 406 | 45.7 | > 411 | 727 | 2310 | 1.8 | 15.9 |  |  | 
Cc1ccc([C@@H]2C[C@H](O)Cc3cc(OC(F)(F)F)ccc3N2)o1 (relative stereo) | 42.7 | 1.9 | 12.8 | > 102 | 9.7 | > 102 | 124 | 82.1 |  |  |  |  | 
Cc1ccsc1[C@@H]1C[C@H](O)Cc2cc(OC(F)(F)F)ccc2N1 (relative stereo) | 10.7 | 2.5 | 16.4 | > 97.1 | 5.5 |  | 89.7 | 26.7 |  |  |  |  | ND(toxic)
Cc1ccc([C@@H]2C[C@H]3Cc4ccccc4N2O3)o1 (racemic) | 92.9 | 5.7 |  | 398 | 14.5 | > 415 | 394 | 533 | 1 | 27.3 |  |  | 
O[C@@H]1Cc2cc(OC(F)(F)F)ccc2N[C@H](c2cccs2)C1 | 87.8 | 0.2 | 13.8 | > 101 | 4.4 | > 101 | 61.5 | 20.4 |  |  |  |  | 
Cc1ccc([C@@H]2C[C@H](O)Cc3cc(F)ccc3N2)s1 (relative stereo) | 164 | 4.9 | 16.9 | > 120 | 18.5 | 123 | 312 | 801 |  |  | 6.53 |  | 
Cc1ccsc1[C@@H]1C[C@H](O)Cc2cc(F)ccc2N1 (relative stereo) | 45.9 | 5.3 | 62.5 | > 120 | 28.9 | > 120 | 1810 | 243 |  |  |  |  | 
Cc1ccsc1[C@@H]1C[C@H]2Cc3ccccc3N1O2 (racemic) | 27.6 | 16.4 |  | 368 | 6.7 | 134 | 377 | 453 | 1 | 56.6 | 3.4 |  | 
Cc1ccc([C@@H]2C[C@H](O)Cc3ccccc3N2)o1 (relative stereo) | 120 | 3.1 | 189 | > 411 | 1.4 | > 411 | 262 | 370 |  |  |  |  | 
O[C@@H]1Cc2ccccc2N[C@H](c2ccco2)C1 (relative stereo) | 884 | >1.5 | 696 | > 436 | 0.3 | > 436 | 236 | > 1310 |  |  |  |  | 
Fc1ccc2c(c1)C[C@@H]1C[C@@H](c3cccs3)N2O1 (racemic) | 104 | 13.5 |  | 177 | 86.6 | 103 | 991 | 1400 | 5.6 | 11.5 | 13.5 |  | 
Clc1ccc2c(c1)C[C@@H]1C[C@@H](c3ccc(Br)s3)N2O1 (racemic) | 14.7 | 113.4 |  | 65.2 | >117.9 | 23.9 | > 1690 | 1660 | >25.9 | 14.3 | 69.8 |  | 
Brc1ccc([C@@H]2C[C@H]3Cc4ccccc4N2O3)s1 (racemic) | 62.2 | 28.9 |  | > 312 | 34.7 | 137 | 1250 | 1800 |  | 36.1 | 13.2 |  | 
Cc1ccc([C@@H]2C[C@H](O)Cc3cc(F)ccc3N2)o1 (relative stereo) | 115 | 7.2 | 141 | > 383 | >8.1 | > 383 | > 1150 | 823 |  |  |  |  | 
O[C@@H]1Cc2cc(F)ccc2N[C@H](c2ccoc2)C1 | 177 | 5.9 | 365 | > 405 | 1.9 | > 405 | 689 | 1040 |  |  |  |  | 
O[C@@H]1Cc2ccccc2N[C@H](c2cccs2)C1 (relative stereo) | 219 | 4.5 |  | 138 | 5.3 | > 408 | 773 | 986 | 5.6 | 146 |  |  | 
Cc1ccsc1[C@@H]1C[C@H]2Cc3cc(Cl)ccc3N1O2 (racemic) | 11.7 | 15.6 |  | > 344 | 7.7 | 99 | 250 | 183 |  | 32.3 | 1.9 |  | 
Cc1ccc([C@@H]2C[C@H](O)Cc3cc(Cl)ccc3N2)o1 (relative stereo) | 61.8 | 4.9 | 110 | > 361 | >9.9 | 323 | > 1080 | 300 |  |  | 0.93 |  | 
Cc1ccc([C@@H]2C[C@H](O)Cc3ccccc3N2)s1 (relative stereo) | 22.8 | 41.9 |  | > 128 | 5.5 | 131 | 608 | 956 |  | 111 | 7.3 |  | 
